# Measured values reported in ChEMBL document CHEMBL1649446, “Comparative antipneumococcal activities of sulopenem and other drugs” (2009).
# What was measured:
# Assay type in all cases: functional
# Streptococcus pneumoniae [1] = test: Antimicrobial activity against Streptococcus pneumoniae isolate 1384 by agar dilution method
# Outline: (§1)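 Agar dilution MIC on Mueller-Hinton agar with 5% sheep blood, inocula 10^4 CFU/spot; amoxicillin-clavulanate combined 1:2; S. pneumoniae ATCC 49619 quality control each run.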
# Streptococcus pneumoniae [2] = test: Antimicrobial activity against Streptococcus pneumoniae isolate 1394 by agar dilution method
# Streptococcus pneumoniae [3] = test: Antimicrobial activity against Streptococcus pneumoniae isolate 3282 by agar dilution method
# Streptococcus pneumoniae [4] = test: Antimicrobial activity against compound-susceptible Streptococcus pneumoniae by agar dilution method; outline: as §1
# Streptococcus pneumoniae [5] = test: Antimicrobial activity against Streptococcus pneumoniae isolate 2874 by agar dilution method; outline: as §1
# Streptococcus pneumoniae [6] = test: Antimicrobial activity against Streptococcus pneumoniae isolate 3412 by agar dilution method; outline: as §1
# Streptococcus pneumoniae [7] = test: Antimicrobial activity against Streptococcus pneumoniae isolate 3458 by agar dilution method
# Streptococcus pneumoniae [8] = test: Antimicrobial activity against Streptococcus pneumoniae isolate 3481 by agar dilution method; outline: as §1
# Streptococcus pneumoniae [9] = test: Antimicrobial activity against Streptococcus pneumoniae isolate 1147 by agar dilution method; outline: as §1
# Streptococcus pneumoniae [10] = test: Antimicrobial activity against Streptococcus pneumoniae isolate 3374 by agar dilution method; outline: as §1
# Streptococcus pneumoniae [11] = test: Antimicrobial activity against compound-intermediate Streptococcus pneumoniae by agar dilution method; outline: as §1
# Streptococcus pneumoniae [12] = test: Antimicrobial activity against Streptococcus pneumoniae isolate 33 by agar dilution method; outline: as §1
# Streptococcus pneumoniae [13] = test: Antimicrobial activity against Streptococcus pneumoniae isolate 3587 by agar dilution method
# Streptococcus pneumoniae [14] = test: Antimicrobial activity against Streptococcus pneumoniae isolate 2688 by agar dilution method; outline: as §1
# Streptococcus pneumoniae [15] = test: Antimicrobial activity against Streptococcus pneumoniae isolate 3681 by agar dilution method; outline: as §1
# Streptococcus pneumoniae [16] = test: Antimicrobial activity against Streptococcus pneumoniae isolate 2880 by agar dilution method; outline: as §1
# Streptococcus pneumoniae [17] = test: Antimicrobial activity against Streptococcus pneumoniae isolate 1146 by agar dilution method; outline: as §1
# Streptococcus pneumoniae [18] = test: Antimicrobial activity against Streptococcus pneumoniae isolate 1564 by agar dilution method
# Streptococcus pneumoniae [19] = test: Antimicrobial activity against Streptococcus pneumoniae isolate 3260 by agar dilution method
# Streptococcus pneumoniae [20] = test: Antimicrobial activity against Streptococcus pneumoniae isolate 3346 by agar dilution method
# Streptococcus pneumoniae [21] = test: Antimicrobial activity against Streptococcus pneumoniae isolate 4755 by agar dilution method; outline: as §1
# Streptococcus pneumoniae [22] = test: Antimicrobial activity against Streptococcus pneumoniae isolate 1397 by agar dilution method; outline: as §1
# Streptococcus pneumoniae [23] = test: Antimicrobial activity against Streptococcus pneumoniae isolate 24 by agar dilution method
# Streptococcus pneumoniae [24] = test: Antimicrobial activity against Streptococcus pneumoniae isolate 2686 by agar dilution method; outline: as §1
# Streptococcus pneumoniae [25] = test: Antimicrobial activity against Streptococcus pneumoniae isolate 1055 by agar dilution method
# Streptococcus pneumoniae [26] = test: Antimicrobial activity against compound-resistant Streptococcus pneumoniae by agar dilution method
# Outline: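 Agar dilution on Mueller-Hinton agar with 5% sheep blood, inocula 10^4 CFU/spot. Panel of 45 drug-resistant serotype 19A pneumococci, plus 297 clinical strains grouped as penicillin-susceptible, -intermediate or -resistant (some macrolide- or levofloxacin-resistant, with defined mechanisms). Amoxicillin combined with clavulanate 1:2. S. pneumoniae ATCC 49619 quality control included in each run. MIC range, MIC50 and MIC90 reported.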
# Streptococcus pneumoniae [27] = test: Antimicrobial activity against Streptococcus pneumoniae isolate 3275 by agar dilution method; outline: as §1
# Streptococcus pneumoniae [28] = test: Antimicrobial activity against Streptococcus pneumoniae isolate 37 by agar dilution method; outline: as §1
# Streptococcus pneumoniae [29] = test: Antimicrobial activity against Streptococcus pneumoniae isolate 3791 by agar dilution method; outline: as §1
# Streptococcus pneumoniae [30] = test: Antimicrobial activity against Streptococcus pneumoniae isolate 1424 by agar dilution method; outline: as §1
# Streptococcus pneumoniae [31] = test: Antimicrobial activity against Streptococcus pneumoniae isolate 2617 by agar dilution method; outline: as §1
# Streptococcus pneumoniae [32] = test: Antimicrobial activity against Streptococcus pneumoniae isolate 3455 by agar dilution method
# Streptococcus pneumoniae [33] = test: Antimicrobial activity against Streptococcus pneumoniae isolate 4747 by agar dilution method; outline: as §1
smiles,measurement,setting,value
CC1(C)S[C@@H]2[C@H](NC(=O)Cc3ccccc3)C(=O)N2[C@H]1C(=O)O [PENICILLIN G],MIC,Streptococcus pneumoniae [1],4 µg/mL
same,MIC,Streptococcus pneumoniae [2],4 µg/mL
same,MIC,Streptococcus pneumoniae [3],4 µg/mL
same,MIC50,Streptococcus pneumoniae [4],0.03 µg/mL
same,MIC90,Streptococcus pneumoniae [4],0.06 µg/mL
same,MIC,Streptococcus pneumoniae [5],8 µg/mL
same,MIC,Streptococcus pneumoniae [6],2 µg/mL
same,MIC,Streptococcus pneumoniae [7],4 µg/mL
same,MIC,Streptococcus pneumoniae [8],8 µg/mL
same,MIC,Streptococcus pneumoniae [9],4 µg/mL
same,MIC,Streptococcus pneumoniae [10],2 µg/mL
same,MIC50,Streptococcus pneumoniae [11],0.25 µg/mL
same,MIC90,Streptococcus pneumoniae [11],1 µg/mL
same,MIC,Streptococcus pneumoniae [12],4 µg/mL
same,MIC,Streptococcus pneumoniae [13],2 µg/mL
same,MIC,Streptococcus pneumoniae [14],8 µg/mL
same,MIC,Streptococcus pneumoniae [15],1 µg/mL
same,MIC,Streptococcus pneumoniae [16],4 µg/mL
same,MIC,Streptococcus pneumoniae [17],4 µg/mL
same,MIC,Streptococcus pneumoniae [18],16 µg/mL
same,MIC,Streptococcus pneumoniae [19],4 µg/mL
same,MIC,Streptococcus pneumoniae [20],4 µg/mL
same,MIC,Streptococcus pneumoniae [21],8 µg/mL
same,MIC,Streptococcus pneumoniae [22],2 µg/mL
same,MIC,Streptococcus pneumoniae [23],4 µg/mL
same,MIC,Streptococcus pneumoniae [24],4 µg/mL
same,MIC,Streptococcus pneumoniae [25],2 µg/mL
same,MIC,Streptococcus pneumoniae [26],2 µg/mL
same,MIC50,Streptococcus pneumoniae [26],2 µg/mL
same,MIC90,Streptococcus pneumoniae [26],4 µg/mL
same,MIC,Streptococcus pneumoniae [27],1 µg/mL
same,MIC,Streptococcus pneumoniae [28],4 µg/mL
same,MIC,Streptococcus pneumoniae [29],2 µg/mL
same,MIC,Streptococcus pneumoniae [30],2 µg/mL
same,MIC,Streptococcus pneumoniae [31],1 µg/mL
same,MIC,Streptococcus pneumoniae [32],4 µg/mL
same,MIC,Streptococcus pneumoniae [33],4 µg/mL
